This note sets out measurements from PubChem BioAssay.

SMILES strings stand for the structures. A number with no mark means an inactive call.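 The calls were made as follows, unless noted: active = growth inhibition above 25% in both replicates, a cutoff set 3 SD above the mean; inconclusive = above 25% in only one replicate; inactive = the rest.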

The first experiment is described as follows: S. cerevisiae growth inhibition in permissive medium (OD615), pilot counter-assay for S. cerevisiae lifespan shortening project, permissive growth control (AID 705). To be noted: OD615, 24 h, at 10 µM, stronger effect = higher value. A digest of the protocol:
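assay system = Saccharomyces cerevisiae strain carrying genetically modified DeaD replicative-lifespan system | technique = absorbance (optical density) at 615 nm | buffer or medium = permissive raffinose/galactose medium | timing = cells pre-grown 4 h, then 24 h compound exposure, 30 °C humidified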
Turning to `O=C(NCc1ccco1)c1ccc(CN2CCOCC2)cc1`, the growth inhibition is -5.32%.
In the case of `CSc1nc2c(cnn2-c2ccc(C)c(C)c2)c(=O)[nH]1`, the growth inhibition is 3.89%.
For `O=C(CSc1oc(-c2ccc(F)cc2)nc1S(=O)(=O)c1ccc(F)cc1)NCC1CCCO1` (stereo not given), the growth inhibition was -8.11%.
The same measure, in the same setting: the figure for `CCc1nnc(NC(=O)c2ccc(S(=O)(=O)N(CC)CC)cc2)s1` is -7.41%.
Regarding `CCOc1ccc(-c2cc(CCCC(=O)Nc3cccc(OC)c3)no2)cc1`, the growth inhibition was -6.04%.
`CSc1nc(N2CCN(CCO)CC2)c2sc3nc(-c4ccco4)c4c(c3c2n1)CCC4`: the growth inhibition was -5.56%.
`O=C(O)c1ccc(N2C(=O)CC(Cc3ccccc3)C2=O)cc1` (stereo not given): the growth inhibition was -3.14%.
The same measure, in the same setting: the figure for `Cc1ccc(Cl)cc1N1CCN(C(=O)c2cc3c(=O)n(C)c4ccccc4c3n2C)CC1` is -2.52%.
On the same count and under the same terms, the same measure for `Cn1nc(-c2ccc(Cl)cc2)c2cc(C(=O)NCCN3CCOCC3)sc21`: -4.46%.
On to `COc1cccc(C(=O)Nc2nnc(-c3ccc(Cl)cc3)o2)c1`, for which the growth inhibition is 2.17%.
For the molecule `O=C(Nc1nnc(-c2cccs2)o1)c1cccc(F)c1`, the growth inhibition is -18.7%.
For `COc1cc(OC)cc(C(=O)Nc2cccc(C(C)=O)c2)c1`, the growth inhibition was -6.17%.
Take `CC1=C(C(=O)OCc2ccc3c(c2)OCO3)C(c2ccccc2)NC(=O)N1` (stereo not given): the growth inhibition was -12%.
`COc1ccc(OC)c(NC(=O)C(CC(C)C)NC(=O)C2CCCCC2)c1` (stereo not given): the growth inhibition is -5.08%.
`CCn1c(=O)c(=O)[nH]c2cc(C(=O)NC3CCCc4ccccc43)ccc21` (stereo not given): the growth inhibition is -2.89%.
Turning to `c1coc(CNc2c3c(nc4ccccc24)CCC3)c1`, the growth inhibition is -9.23%.
On to `O=C(Nc1nnc(-c2cccs2)o1)c1cccc(Oc2ccccc2)c1`, for which the growth inhibition is 16.2%.
On to `COc1cc2c(cc1OC)C(c1cccs1)NCC2` (stereo not given), for which the growth inhibition is -10.4%.
With `COc1ccc(CCNC(=O)c2oc3ccc(S(=O)(=O)N4CCOCC4)cc3c2C)cc1OC`, the growth inhibition was -0.835%.
For `CCOc1ccc2nc3ccc4[nH]onc4c3c2c1`, the growth inhibition is 0.485%.
Regarding `Cc1nc(N2CCN(Cc3ccc4c(c3)OCO4)CC2)c2oc3ccccc3c2n1`, the growth inhibition is -0.195%.
`COc1ccccc1C1CC(c2ccc(Cl)cc2Cl)Nc2nc(N)nn21` (stereo not given): the growth inhibition was -5.97%.
Consider `COc1ccc(Cl)cc1N1C(=O)C2CCCN2C1c1ccc(F)c(F)c1` (stereo not given), for which the growth inhibition was -5.22%.
The same measure, in the same setting: the same measure for `Cc1ccc(-c2nc(-c3ccccn3)no2)cc1`: 1.26%; for `CCOC(=O)C1=C(C)N=c2s/c(=C\c3ccncc3)c(=O)n2C1c1ccc2c(c1)OCO2` (stereo not given): -12%.
Regarding `CN1C(=O)C(O)(CC(=O)c2ccccn2)c2cc(Br)ccc21` (stereo not given), the growth inhibition was -0.08%.
On the same count and under the same terms, the same measure for `O=C(CCS(=O)(=O)c1ccccc1)Nc1nc2c(s1)CCCC2`: -16.6%; for `O=C(CN(C1CCCCC1)S(=O)(=O)c1ccccc1)N1CCCC1`: -9.43%.
On to `Cc1ccccc1CN1C(=O)C(O)(CC(=O)c2ccncc2)c2ccccc21` (stereo not given), for which the growth inhibition is -11.4%.
For `CCN1CCN(c2cc(C)c3cc(NC(=O)c4ccc(Br)o4)ccc3n2)CC1`, the growth inhibition was -8.91%.
For the molecule `Cc1ccc(N2C(=O)Nc3ccc(Br)cc3C2(O)C(=O)NCCCN(C)C)cc1C` (stereo not given), the growth inhibition is -7.06%.
As to `COc1ccc(NC(=O)NCCCN2CCN(c3cc(C)ccc3C)CC2)cc1`, the growth inhibition was -11.2%.
In the case of `Cc1cccc(C2CC(c3ccccc3)Nc3ncnn32)c1` (stereo not given), the growth inhibition is 3.16%.
With `COc1ccc(S(=O)(=O)Cc2ccc(C(=O)N3CCN(c4ccc(Cl)cc4)CC3)o2)cc1`, the growth inhibition was 2.93%.
Take `O=C(CSc1nc(-c2ccco2)cc(C(F)(F)F)n1)Nc1ccc(C(=O)N2CCCCC2)cc1`: the growth inhibition is 0.645%.
In the case of `Cn1c(C(=O)NC2CCCCCC2)cc2c(=O)n(C)c3ccccc3c21`, the growth inhibition was 1.31%.
Regarding `CCNC(=O)CN(C1CCCCC1)S(=O)(=O)c1ccc(F)cc1`, the growth inhibition was -8.23%.
The same measure, in the same setting: the same measure for `COc1cc(C(=O)N2CCN(c3ccc(C)cc3C)CC2)cc(OC)c1OC`: -4.88%; for `Cc1cc(N2CCN(S(=O)(=O)c3ccc(Cl)cc3)CC2)c2ccccc2n1`: -3.2%; for `OC(COc1ccc(C2C=CCC2)cc1)CN1CCCCC1` (stereo not given): 0.36%.

Another experiment is described as follows: S. cerevisiae growth inhibition in restrictive medium, OD615, pilot screen, restrictive growth control, yeast lifespan reduction project (AID 706;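 active = growth inhibition above a set limit, 3 SD over mean compound inhibition, in both replicates, cut at about 43% in these data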;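 also: modified DeaD lifespan yeast strain shifted to restrictive glucose medium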). Particulars: OD615, 48 h, at 10 µM, stronger effect = higher value. The method, boiled down:
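System: modified S. cerevisiae. Buffer or medium: CSMM-D glucose medium. Incubation: 4 h pre-growth plus 48 h compound exposure, 30 °C. Detection: absorbance (optical density) measured at 615 nm.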
`O=C(NCc1ccco1)c1ccc(CN2CCOCC2)cc1`: the growth inhibition was 1.69%.
Turning to `CSc1nc2c(cnn2-c2ccc(C)c(C)c2)c(=O)[nH]1`, the growth inhibition was 1.82%.
On the same count and under the same terms, the figure for `O=C(CSc1oc(-c2ccc(F)cc2)nc1S(=O)(=O)c1ccc(F)cc1)NCC1CCCO1` (stereo not given) is -3.3%.
Same read-out and setting: the figure for `CCc1nnc(NC(=O)c2ccc(S(=O)(=O)N(CC)CC)cc2)s1` is -3.27%; for `CCOc1ccc(-c2cc(CCCC(=O)Nc3cccc(OC)c3)no2)cc1` it is 3.52%.
In the case of `CSc1nc(N2CCN(CCO)CC2)c2sc3nc(-c4ccco4)c4c(c3c2n1)CCC4`, the growth inhibition was -10.7%.
With `O=C(O)c1ccc(N2C(=O)CC(Cc3ccccc3)C2=O)cc1` (stereo not given), the growth inhibition is 2.02%.
As for `Cc1ccc(Cl)cc1N1CCN(C(=O)c2cc3c(=O)n(C)c4ccccc4c3n2C)CC1`, the growth inhibition is 9.03%.
Take `Cn1nc(-c2ccc(Cl)cc2)c2cc(C(=O)NCCN3CCOCC3)sc21`: the growth inhibition is -5.2%.
Take `COc1cccc(C(=O)Nc2nnc(-c3ccc(Cl)cc3)o2)c1`: the growth inhibition is 2.42%.
Regarding `O=C(Nc1nnc(-c2cccs2)o1)c1cccc(F)c1`, the growth inhibition was 9.29%.
As for `COc1cc(OC)cc(C(=O)Nc2cccc(C(C)=O)c2)c1`, the growth inhibition is -2.38%.
Turning to `CC1=C(C(=O)OCc2ccc3c(c2)OCO3)C(c2ccccc2)NC(=O)N1` (stereo not given), the growth inhibition was -9.41%.
As to `COc1ccc(OC)c(NC(=O)C(CC(C)C)NC(=O)C2CCCCC2)c1` (stereo not given), the growth inhibition is 11.6%.
Take `CCn1c(=O)c(=O)[nH]c2cc(C(=O)NC3CCCc4ccccc43)ccc21` (stereo not given): the growth inhibition was -5.91%.
`c1coc(CNc2c3c(nc4ccccc24)CCC3)c1`: the growth inhibition was -0.365%.
For the molecule `O=C(Nc1nnc(-c2cccs2)o1)c1cccc(Oc2ccccc2)c1`, the growth inhibition was 24.4%.
Regarding `COc1cc2c(cc1OC)C(c1cccs1)NCC2` (stereo not given), the growth inhibition was -8.06%.
In the case of `COc1ccc(CCNC(=O)c2oc3ccc(S(=O)(=O)N4CCOCC4)cc3c2C)cc1OC`, the growth inhibition is -1.39%.
The same measure, in the same setting: the same measure for `CCOc1ccc2nc3ccc4[nH]onc4c3c2c1`: 1.57%.
Consider `Cc1nc(N2CCN(Cc3ccc4c(c3)OCO4)CC2)c2oc3ccccc3c2n1`, for which the growth inhibition is -1.24%.
As to `COc1ccccc1C1CC(c2ccc(Cl)cc2Cl)Nc2nc(N)nn21` (stereo not given), the growth inhibition was 25.2%.
Regarding `COc1ccc(Cl)cc1N1C(=O)C2CCCN2C1c1ccc(F)c(F)c1` (stereo not given), the growth inhibition is -6.92%.
`Cc1ccc(-c2nc(-c3ccccn3)no2)cc1`: the growth inhibition was 10.2%.
Regarding `CCOC(=O)C1=C(C)N=c2s/c(=C\c3ccncc3)c(=O)n2C1c1ccc2c(c1)OCO2` (stereo not given), the growth inhibition was 23.8%.
As to `CN1C(=O)C(O)(CC(=O)c2ccccn2)c2cc(Br)ccc21` (stereo not given), the growth inhibition is 6.53%.
`O=C(CCS(=O)(=O)c1ccccc1)Nc1nc2c(s1)CCCC2`: the growth inhibition is -17.7%.
For the molecule `O=C(CN(C1CCCCC1)S(=O)(=O)c1ccccc1)N1CCCC1`, the growth inhibition is -3.8%.
`Cc1ccccc1CN1C(=O)C(O)(CC(=O)c2ccncc2)c2ccccc21` (stereo not given): the growth inhibition is -5.55%.
`CCN1CCN(c2cc(C)c3cc(NC(=O)c4ccc(Br)o4)ccc3n2)CC1`: the growth inhibition is -15.6%.
Same read-out and setting: the same measure for `Cc1ccc(N2C(=O)Nc3ccc(Br)cc3C2(O)C(=O)NCCCN(C)C)cc1C` (stereo not given): -9.65%.
For `COc1ccc(NC(=O)NCCCN2CCN(c3cc(C)ccc3C)CC2)cc1`, the growth inhibition is -19.5%.
Regarding `Cc1cccc(C2CC(c3ccccc3)Nc3ncnn32)c1` (stereo not given), the growth inhibition was 13.8%.
As for `COc1ccc(S(=O)(=O)Cc2ccc(C(=O)N3CCN(c4ccc(Cl)cc4)CC3)o2)cc1`, the growth inhibition is -3.86%.
With `O=C(CSc1nc(-c2ccco2)cc(C(F)(F)F)n1)Nc1ccc(C(=O)N2CCCCC2)cc1`, the growth inhibition was -0.65%.
As for `Cn1c(C(=O)NC2CCCCCC2)cc2c(=O)n(C)c3ccccc3c21`, the growth inhibition is -8.3%.
Turning to `CCNC(=O)CN(C1CCCCC1)S(=O)(=O)c1ccc(F)cc1`, the growth inhibition is -2.66%.
In the case of `COc1cc(C(=O)N2CCN(c3ccc(C)cc3C)CC2)cc(OC)c1OC`, the growth inhibition is 2.84%.
Regarding `Cc1cc(N2CCN(S(=O)(=O)c3ccc(Cl)cc3)CC2)c2ccccc2n1`, the growth inhibition was -2.46%.
Turning to `OC(COc1ccc(C2C=CCC2)cc1)CN1CCCCC1` (stereo not given), the growth inhibition is -8.12%.
